FGF22 binding: binders of recombinant human FGF22 by thermal shift; Q9HCT0; SYPRO orange fluorescence; percent of sucrose octasulfate shift, DMSO zero; activity (Tm shift, normalised), % at 9.99 µM; 1.5% of 340,000 active; AID 651658;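 active means mean Tm shift, scaled 0 neutral to 100 positive control, at about 1.3% or above, every replicate too, limit read from the data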
ERAP1 inh: inhibitors of human ERAP1 aminopeptidase; Q9NZ08; recombinant ERAP1, Leu-AMC fluorescence, 60 min; inhibition, % at 10.7 µM; 0.15% of 340,000 active; AID 652197;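 active means mean replicate inhibition of at least 30%, or all replicates individually reaching that 30% level; inactive means mean below 30% and not every replicate reaching it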
Target sequence (Q9NZ08 whole entry, looked up): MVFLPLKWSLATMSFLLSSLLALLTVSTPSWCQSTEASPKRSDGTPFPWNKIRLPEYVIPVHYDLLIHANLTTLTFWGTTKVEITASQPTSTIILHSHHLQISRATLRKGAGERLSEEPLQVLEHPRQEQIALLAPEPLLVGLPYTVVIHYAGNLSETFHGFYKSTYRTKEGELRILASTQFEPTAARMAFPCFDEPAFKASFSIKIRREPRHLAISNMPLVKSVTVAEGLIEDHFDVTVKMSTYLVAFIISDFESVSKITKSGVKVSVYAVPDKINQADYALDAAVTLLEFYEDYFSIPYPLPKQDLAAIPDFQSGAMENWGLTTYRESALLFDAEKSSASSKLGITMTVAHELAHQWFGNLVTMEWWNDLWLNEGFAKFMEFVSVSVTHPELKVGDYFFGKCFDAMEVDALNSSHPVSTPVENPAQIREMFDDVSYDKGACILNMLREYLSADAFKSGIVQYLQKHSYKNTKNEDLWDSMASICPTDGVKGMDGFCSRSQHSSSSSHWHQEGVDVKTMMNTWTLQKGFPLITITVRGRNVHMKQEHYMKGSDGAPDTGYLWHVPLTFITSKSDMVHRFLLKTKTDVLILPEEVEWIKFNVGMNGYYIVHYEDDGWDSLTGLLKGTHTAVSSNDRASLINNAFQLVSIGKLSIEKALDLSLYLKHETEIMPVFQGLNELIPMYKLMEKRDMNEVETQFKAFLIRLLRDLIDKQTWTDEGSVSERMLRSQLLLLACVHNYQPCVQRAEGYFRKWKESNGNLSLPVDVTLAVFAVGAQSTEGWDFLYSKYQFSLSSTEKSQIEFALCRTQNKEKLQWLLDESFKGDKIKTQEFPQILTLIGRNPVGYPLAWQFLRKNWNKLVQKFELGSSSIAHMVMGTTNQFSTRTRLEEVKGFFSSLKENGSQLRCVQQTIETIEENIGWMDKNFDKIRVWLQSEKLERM
PDI turbidity: inhibitors of human protein disulfide isomerase; PDI insulin aggregation turbidity, A650, 90 min; AID 588391; 0.052% of 350,000 active; inhibition, % at 10 µM;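 active means mean inhibition across replicates of 30% or more, whatever share of single replicates reach that level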
ERp5 inh: ERp5 (human) disulfide isomerase inhibition; Q15084; ERp5 insulin aggregation, absorbance 650 nm, 90 min; inhibition, % at 9.99 µM; 0.05% of 350,000 active; AID 651711;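 active means mean replicate inhibition above about 25%, with every replicate also reaching it, limit read from the data, passing the limit was not always enough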
S100A4 MyoIIA: blocks human S100A4 binding to myosin IIA peptide. P26447. S100A4/TAMRA-MyoIIA peptide fluorescence polarization. inhibition, % at 10.7 µM. 0.14% of 360,000 active. AID 652163;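 active means mean inhibition of at least 70% across replicates, with every replicate also reaching that level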
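Material: S100A4 monomer protein / Buffer or medium: 50 mM HEPES pH 7.2, 10 mM CaCl2, 100 mM KCl / Times: 5 min incubation before reading / Benchmarks: neutral control DMSO, positive control TFP / Reagent: labelled myosin peptide probe, 5 nM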
A number is an active result; – = inactive; · = no result given. The sample as a whole holds a higher share of hits than the screen did.

SMILES	FGF22 binding	ERAP1 inh	PDI turbidity	ERp5 inh	S100A4 MyoIIA
CCN(CCn1cccn1)Cc1nc(-c2ccc(OC)cc2)no1	43	–	–	–	–
COc1ccc(CN(C)C[C@H]2OCCCC[C@@H](C)Oc3ccc(NC(=O)Nc4ccc5c(c4)OCO5)cc3C(=O)N([C@H](C)CO)C[C@H]2C)cc1	–	–	·	–	120
Cc1ccccc1OCC(=O)Nc1ccc(S(=O)(=O)N2CCCC2)cc1	–	–	–	–	113.6
c1ccc2oc(SCc3cn4ccccc4n3)nc2c1	–	–	–	–	–
CCOC(=O)[C@]12CCC=C1N(Cc1ccc(Cl)cc1Cl)C(=O)[C@H](CC(=O)NCc1cccc(C(F)(F)F)c1)C2	1.4	–	·	–	–
CC(=O)N1CCCCN2[C@H](CO)[C@H](c3ccc(C#Cc4ccccc4F)cc3)[C@@H]2C1	–	–	·	–	97
CSc1ccccc1OCc1cc(C(=O)NCCN2CCCc3ccccc32)no1	–	–	–	–	95.2
COc1ccc2c(CC(=O)Nc3ccc(OC)c(NS(=O)(=O)c4ccc(F)cc4)c3)coc2c1	·	·	–	·	·
C[C@@H]1O[C@@H](OC[C@@H]2O[C@H](Oc3c(-c4ccc(O)cc4)oc4cc(O)cc(O)c4c3=O)[C@@H](O)[C@H](O)[C@H]2O)[C@H](O)[C@H](O)[C@H]1O	–	–	65	–	–
CC(=O)Nc1ccc(S(=O)(=O)Oc2cccc(/C=C3\SC(N)=NC3=O)c2)cc1	43	–	–	–	–
C[C@@H](NC(=O)C[C@@H]1CC[C@H](NC(=O)C2CCC2)[C@H](CO)O1)c1ccccc1	–	–	·	–	107
CC(=O)c1ccc(NC(=O)CSc2nc(C)cc(C)c2C(N)=O)cc1	43	–	–	–	–
COc1cc(OC)cc(C(=O)N[C@@H](CCSC)c2nc3ccccc3[nH]2)c1	43	–	–	–	–
CCOC(=O)N1CCN(C(=O)Nc2cccc(Cl)c2)CC1	·	·	–	·	·
CCCCn1c(N)c(N(CCOC)C(=O)c2cnccn2)c(=O)[nH]c1=O	–	–	–	–	–
O=C(CC1C[C@H](C(=O)N2CCCCC2)[C@@]2(CCc3ccccc3)c3[nH]c4ccccc4c3CCN2C1=O)NCc1cccc(C(F)(F)F)c1 (some centres not stated)	–	·	–	–	–
CC(C)(C)[S@](=O)N1Cc2cc(C(=O)N[C@H]3CCN(Cc4ccccc4)C3)nc(-c3cccc(-c4ccncc4)c3)c2[C@@H]1CCO	–	–	·	–	–
O=C(NCc1ccccc1F)C1CC(=O)N(Cc2ccco2)C1 (configuration not stated)	44	–	–	–	–
C[C@H]1CN([C@@H](C)CO)C(=O)c2cccc(NC(=O)c3nc4ccccc4s3)c2O[C@@H]1CN(C)C(=O)Nc1ccc(C(F)(F)F)cc1	–	–	·	27	–
C[C@@H]1CN([C@@H](C)CO)C(=O)c2cc(NC(=O)Nc3ccc4c(c3)OCO4)ccc2O[C@@H](C)CCCCO[C@H]1CN(C)CC1CCCCC1	1.4	–	·	–	–
CC(=O)Nc1ccc(NC(=O)COc2ccc(S(=O)(=O)N3CCCC3)cc2C)cc1	–	–	–	–	–
COc1ccc(S(=O)(=O)ON=C2CC(C)(C)N(C(C)=O)C(C)(C)C2)cc1	–	–	–	–	–
COc1ccc(-c2noc(CCC(=O)NCCCN3CCC(C)CC3)n2)cc1	·	·	–	·	·
O=C(Nc1ccc(C(F)(F)F)cc1)N[C@H]1C=C[C@@H](CC(=O)N2CCCCC2)O[C@@H]1CO	–	–	·	–	128
O=C(/C=C/c1ccccc1Cl)Nc1ccc(Cl)cn1	43	–	–	–	–
SMILES	FGF22 binding	ERAP1 inh	PDI turbidity	ERp5 inh	S100A4 MyoIIA
COCCCn1cn[nH]c1=S	–	–	–	–	–
CCCCNC(=O)C1(C)CCN1C(=O)c1cncc(Br)c1 (configuration not stated)	–	–	–	–	–
CC(C)Nc1nc(-c2ccccc2CO)c2sccc2n1	43	–	–	–	–
Cc1cc(C)c(S(=O)(=O)NCc2ccc3c(c2)cc(C)n3C)c(C)c1	–	–	·	–	82.9
CCN(C(=O)COC(=O)c1ccccc1OCc1ccc(Cl)cc1)C1CCS(=O)(=O)C1 (configuration not stated)	43.4	–	–	–	–
Cc1ccc(C(C)(C)C)cc1S(=O)(=O)N1CC(=O)Nc2ccccc21	–	–	–	–	–
CCCCCCn1c(=O)n2n(c1=O)C[C@]1(OC(=O)Nc3c(C)noc3C)CN(S(=O)(=O)c3ccc(C)cc3)C[C@]1(O)C2	43	–	–	–	–
CCn1c(N)nc2c1c(=O)n(C)c(=O)n2C	–	–	–	–	–
c1ccc(COc2ccc(-c3cc4nc(NCc5ccc6c(c5)OCO6)ccn4n3)cc2)cc1	–	–	–	–	–
CCN1CCn2c3c(c4cc(Cl)ccc42)CCCC31 (configuration not stated)	·	·	–	·	–
C=CCNC(=O)[C@H]1[C@@H]2C(=O)O[C@@H](c3ccccc3)[C@@H](c3ccccc3)N2[C@@H](c2ccccc2OCCO)[C@]12C(=O)Nc1ccc(C#CC3(O)CCCCCC3)cc12	33.5	–	·	–	–
CN(C(=O)c1cc2c(=O)n3ccccc3nc2n1C)C1CCCCC1	–	61	–	–	–
CC(C)(C)c1ccc(OCCC(=O)OCC(=O)NC2CCS(=O)(=O)C2)cc1 (configuration not stated)	43	–	–	–	–
Cc1ccc(O)c(NC(=S)NC(=O)Cc2ccc(Cl)cc2)c1	–	–	–	–	–
CCOc1ccc2nc(NC(=O)CSc3ccc(Cl)cc3)sc2c1	·	·	–	·	·
CC(=O)N1N=C(c2cccc(NS(C)(=O)=O)c2)CC1c1cccs1 (configuration not stated)	–	–	–	–	–
Cc1cccc(CCNS(=O)(=O)c2cc3c(cc2C)NC(=O)CO3)c1	–	–	·	–	–
CN1CCN(C2CN(Cc3cn(Cc4ccccc4C(F)(F)F)nn3)S(=O)(=O)C2)CC1 (configuration not stated)	–	–	·	–	–
O=C1C2C3C=CC(CC3)C2C(=O)N1/N=C/c1ccco1 (configuration not stated)	44.0	–	–	–	–
COCCNC(=O)[C@@H]1[C@@H](CO)[C@@H]2Cn3c(ccc(-c4ccc(OC)cc4)c3=O)[C@H]1N2C(=O)NC(C)C	–	–	·	–	–
COc1ccc(Oc2ccc(C(F)(F)F)cc2N)cc1	–	·	–	–	–
Nc1c(C(=O)NCc2cccs2)nnn1CC(=O)Nc1cccc(Cl)c1	43.1	–	–	–	–
CN(Cc1ccccc1)S(=O)(=O)c1ccc(OCC(=O)NCc2cccnc2)cc1	–	–	–	–	–
COc1ccc(NC(=O)c2ccc(NC(=O)CN3CCN(c4ccccc4OC)CC3)cc2)cc1	43	–	–	–	–
CCCC(=O)Nc1nc2nc(-c3ccccc3)cc(-c3ccccc3)n2n1	·	·	–	·	·
Cc1cc(Br)cc(Br)c1OCC(=O)NNC(=O)CCC(=O)NCc1ccccc1	–	–	–	27.3	–
COc1ccc(Cl)cc1NC(=O)C(OC)c1ccccc1 (configuration not stated)	–	–	–	–	–
C[n+]1ccc(C(=O)Nc2ccccc2Cl)cc1	–	102.2	–	–	–
CC1CCCCN1C(=O)CCc1nnc(Cc2c[nH]c3ccccc23)o1 (configuration not stated)	44	–	–	–	–
O=C(N/N=C/c1c[nH]c2ccc(Br)cc12)c1ccncc1	·	·	–	·	·

Screening results as filed in PubChem BioAssay.
